# Screens from PubChem.
# FN deposition inh = fibronectin deposition inhibition; AH1F fibroblasts, Alexa488-fibronectin deposition fluorescence, overnight; inhibition, % at 12.6 µM; hit rate 0.086% among 350,000; AID 743247;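 active means mean inhibition across replicates of 30% or more, regardless of how many single replicates reach that level; inconclusive means mean under 30% yet at least half of replicates reach 30%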;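 further: positive control wells lacked labelled fibronectin entirely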
#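 Test system: AH1F fibroblast monolayer depositing Alexa488-labelled fibronectin into matrix. Input: 10000 cells per well. Technique: fluorescence, ex 485 nm, em 525 nm. Buffer or medium: DMEM plus 2% serum, read in PBS. Timing: 1 h cell adhesion before compound, then overnight fibronectin incubation. Compound: single dose, pinned. Read-out basis: inhibition from reduced deposited-fibronectin fluorescence.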
# DENV2 CPE = protects cells from dengue virus 2 cytopathic effect; DENV2-infected cells, cytopathic effect rescue, plate reader; AID 651640; CPE inhibition, % at 9.99 µM; hit rate 1.7% among 350,000; in the data active means CPE inhibition above about 20%, passing the limit was not always enough; inconclusive means no clear call, values can overlap the other calls; tested in BHK-21 cells;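 further: 0% = median of neutral control wells and 100% = median of positive control wells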
# PglD inh = PglD (C. jejuni) enzyme inhibition | hit rate 0.098% among 360,000 | AID 602405 | inhibition, % at 12.5 µM | purified PglD enzyme, DTNB colorimetric CoA detection; in the data active means inhibition above about 16%, passing the limit was not always enough; inconclusive means no clear call, values can overlap the other calls
# rRNA inh HTS = inhibitors of bacterial rRNA selective over humanized ribosomes. E. coli WT GFP vs humanized-ribosome RFP mutants, fluorescence, 24 h; active compounds read low; DMSO median 0, no signal -100. GFP signal change (wild-type ribosome), % (no concentration beside the values). hit rate 1.6% among 350,000;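 active means significant combined selectivity score with lowered wild-type GFP, culture density cut under 30%, mutant RFP and density less affected; inactive means any of these conditions unmet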
# PGC1a acetyl inh = modulators of PGC1a acetylation; U2OS PGC1a acetylation, AlphaScreen anti-acetyl-lysine; with virally co-expressed GCN5 acetyltransferase; inhibition, % at 15.6 µM; hit rate 0.17% among 350,000;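 active means every replicate shows inhibition of at least 40%; inconclusive means mean inhibition at least 40% but some replicate below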;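 further: 0% = neutral control wells and 100% = positive control wells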
# Env fusion inh = inhibitors of HIV Env-mediated cell fusion; HeLa-JRFL Env/CEM21 cell fusion, luciferase; inhibition, % at 12.3 µM; hit rate 1.1% among 360,000; AID 651610;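 active means mean replicate inhibition score of at least 50 and every replicate individually at or above 50; inconclusive means only one of the two criteria met; inactive means mean below 50 and not all replicates reaching 50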;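 further: 0% = plate neutral controls and 100% = maraviroc near 300 nM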
# * hit, by the source's call; ? = inconclusive; · = not tested or not shown; ! = not active in a repeat; [ ] = remark or other dose. Most compounds without a hit are left out; they make up all but 3.5% or so of the library.
SMILES,FN deposition inh,DENV2 CPE,PglD inh,rRNA inh HTS,PGC1a acetyl inh,Env fusion inh
COCC(=O)N1[C@@H](CO)[C@@H](c2ccccc2)C12CN(C(=O)c1ccc(F)cc1)C2,·,3,·,1,8,·
CCN(CC)S(=O)(=O)c1ccc2c(c1)nc(CCC(=O)OCC(=O)Nc1cc(OC)cc(OC)c1)n2C,-4,-10,·,15,·,·
Cc1ccc(S(=O)(=O)Nc2cccc3c2O[C@H](CN(C)S(=O)(=O)c2ccc(Cl)cc2)[C@H](C)CN([C@H](C)CO)C3=O)cc1,·,7,·,0,9,·
CCCCCCCC[n+]1cccc2c3ccccc3ccc21,5,-6,·,-56,-9,84*
COc1ccc(C#Cc2ccc3c(c2)[C@@H]2[C@@H](CCN2S(=O)(=O)c2ccc(OC)cc2)[C@@H](CO)N3C)cc1,-8,-11,0,3,13,·
COc1ccccc1-c1cncc(NC(C)=O)n1,0,27*,2,10,7,20
O=C(C[C@H]1CC[C@@H]2[C@H](COC[C@@H](O)CN2S(=O)(=O)c2ccc(F)cc2)O1)NCc1ccc(Cl)c(Cl)c1,2,-2,0,5,0,·
COc1ccc(-c2cc(C(=O)N/N=C/c3cccnc3)c3ccccc3n2)cc1,6,0,-3,-5,·,-12
O=C(NNc1c2ccccc2nc2ccccc12)C(O)c1ccccc1 (centres undefined),-31,-2,2,-27*,5,5
O=C(Nc1ccccc1F)N[C@@H]1CC[C@H](CCNC(=O)C2CCCC2)O[C@H]1CO,-1,26*,3,2,-1,-18[16.7 µM]
O=C1c2ccccc2NC(c2ccc(Br)s2)N1O (centres undefined),3,53*,·,-47,·,-16
CNC[C@H]1Oc2c(NC(=O)Nc3ccccc3)cccc2C(=O)N([C@H](C)CO)C[C@H]1C,-15,6,-1,4,4,·
O=C(CCc1ccccc1)NNC(=O)Nc1ccccc1,16,-2,·,10,3,-58
Cc1c(CC(=O)O)c(=O)oc2cc3occ(-c4ccccc4)c3cc12,0,-2,6,-19*,6,11
O=C(C1CC1)N1CC[C@H]2[C@H](CO)Nc3ccc(Br)cc3[C@H]21,-1,27*,1,4,1,·
C[C@@H]1CCCCO[C@@H](CN(C)Cc2ccc(C(=O)O)cc2)[C@H](C)CN([C@H](C)CO)C(=O)c2cc(NC(=O)Nc3ccccc3)ccc2O1,-21,0,3,4,-3,5[16.7 µM]
COc1ccc2c3c([nH]c2c1)[C@@H](CO)N(C(=O)Nc1ccc(F)cc1)CC31CN(CC2CC2)C1,·,·,·,1,·,·
C[C@@H]1CCCCO[C@@H](CN(C)S(=O)(=O)c2ccccc2)[C@H](C)CN([C@@H](C)CO)C(=O)c2cc(NC(=O)Nc3cccc4ccccc34)ccc2O1,-2,-2,2,1,-10,-55[16.7 µM]
Cc1ccc(NS(=O)(=O)c2cccc(C(=O)NCCCn3ccnc3)c2)cc1,4,-5,·,1,·,0
C[C@@H]1CN([C@H](C)CO)C(=O)c2cc(NS(=O)(=O)c3ccc(F)cc3)ccc2O[C@H]1CN(C)Cc1ccc(C(F)(F)F)cc1,-12,-2,2,-4,?,72*[16.7 µM]
Cc1ccccc1-c1nc2c(s1)CCc1onc(-c3ccc(Cl)cc3)c1-2,6,105*,1,10,·,-32
O=[N+]([O-])c1ccc2c(c1)/C(=N\O)c1ccccc1-2,6,1,-8,-28*,-17,2
Cc1ccc(C(=O)OCc2nnc(-c3ccc(Br)cc3)o2)cc1,-2,-1,2,-16*,-19,3
COc1ccccc1C/C(N)=N/OC(=O)c1cccs1,10,-6,·,-25*,0,-8
Cc1ccc(S(=O)(=O)N(C)C[C@@H]2OCCCC[C@@H](C)Oc3ccc(NS(=O)(=O)c4c(C)noc4C)cc3C(=O)N([C@H](C)CO)C[C@H]2C)cc1,-22,62*,-1,2,-12,-22[16.7 µM]
SMILES,FN deposition inh,DENV2 CPE,PglD inh,rRNA inh HTS,PGC1a acetyl inh,Env fusion inh
C[C@H]1CCCCO[C@H](CN(C)C(=O)Nc2ccc(F)cc2)[C@@H](C)CN([C@@H](C)CO)C(=O)c2cc(NS(=O)(=O)c3ccc(F)cc3)ccc2O1,2,27*,0,-3,4,23[16.7 µM]
CC(=O)c1ccc(S(=O)(=O)N2CCN(C(=O)C(=O)c3cccc(C(F)(F)F)c3)CC2)cc1,7,13,·,11,·,6
CCCCN1C[C@H](Cc2ccccc2)[C@@H](CC(=O)NCc2ccc(OC)cc2)C1=O,-6,48*,-1,-26,-2,-14
C[C@@H]1CN([C@H](C)CO)S(=O)(=O)c2ccc(C#Cc3ccccc3)cc2O[C@@H]1CN(C)C(=O)CN(C)C,-2,40*!,-4,2,-12,1
CCOc1ccccc1NC(=O)NNS(=O)(=O)c1cc(C)ccc1C,·,-3,0,-21,0,-6
Cc1ccc(OC(=O)N(C)C[C@@H]2OCc3ccccc3-c3ccccc3C(=O)N([C@H](C)CO)C[C@@H]2C)cc1,20,0,0,-1,2,·
OCCCn1c(C2CCCN2c2nc(-c3ccc(F)cc3)cs2)nc2cc(C(F)(F)F)ccc21 (centres undefined),-14,6,0,5,·,16
CCN(C(=O)COC(=O)c1cc(-c2ccccc2)nn1-c1ccccc1)C1CCS(=O)(=O)C1 (centres undefined),-8,-3,9,-31*,-4,5
C[C@@H]1CN([C@H](C)CO)C(=O)c2cc(NC(=O)Nc3cccc4ccccc34)ccc2O[C@H]1CN(C)C(=O)Nc1ccc(F)cc1,·,-2,-9,-2,-1,1[16.7 µM]
CN1[C@@H]2c3ccc(-c4ccncc4)c(=O)n3C[C@H]1[C@H](CO)[C@H]2C(=O)N1CCC(Cc2ccccc2)CC1,1,25*,2,-1,·,10[16.7 µM]
CCCCOC(=O)n1c(=O)oc2cc(S(=O)(=O)N3CCCCC3)ccc21,-2,·,-4,·,-2,56*
COc1ccc(NC(=O)Nc2ccc3c(c2)C(=O)N([C@H](C)CO)C[C@H](C)[C@H](CN(C)Cc2ccc4c(c2)OCO4)OCCCC[C@H](C)O3)cc1,·,10,-1,-39,1,68*[16.7 µM]
S=C1NC2=C(CCCC2=C2SCCCS2)C(c2ccccc2)N1 (centres undefined),-17,-3,·,-2,12,-3
Cc1noc(C)c1NC(=O)Nc1ccc2c(c1)C(=O)N([C@@H](C)CO)C[C@H](C)[C@H](CN(C)CC1CCCCC1)OCCCC[C@@H](C)O2,·,3,1,3,2,-2[16.7 µM]
CCCC#Cc1ccc([C@@H]2[C@@H](CO)N3CCCCN(Cc4ccncc4)C[C@H]23)cc1,·,47*,4,8,-6,·
